# Hits are enriched below; roughly 4% of the tested compounds scored in any of these assays.
# Arrestin-AP2 inh = inhibitors of beta-arrestin/AP2 binding, primary screen, biochemical, GPCR trafficking, flow cytometry | FITC-arrestin peptide / GST-AP2 beads; AP2 beta2 appendage carries R879A mutation | inhibition, % at 10 µM | 340,000 compounds, 0.31% hits | beta-arrestin 1 C-terminal peptide binding to AP2 beta2-adaptin appendage (human);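 active = inhibition above a set limit, near 3 SD of compounds lacking own fluorescence, cut at about 54% in these data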;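 note: plate controls were DMSO wells for no effect and 5 µM unlabelled arrestin peptide for full effect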
#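 System: GST-AP2 R879A glutathione beads | Also added: FITC-arrestin peptide, 50 nM | Times: 12 min plus 1 h, RT | Signal: Bead flow cytometry, FITC channel | Buffer or medium: PBS with 0.05% Tween 20 and 0.1% BSA | Read-out basis: Percent drop in bead-associated FITC signal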
# SENP1 inh = human SENP1 catalytic domain inhibitors, primary screen, biochemical, FRET, uHTS. recombinant SENP1 catalytic domain, CyPet-SUMO1-YPet FRET cleavage. inhibition, % at 10 µM. 360,000 compounds, 0.21% hits;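 active = inhibition at least 30% at 10 µM, raw YFP signal under a set limit, fluorescence ratio 0.5 to 1.5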;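 note: 0% = enzyme with DMSO and 100% = no enzyme wells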
# Target sequence (Q9P0U3 419-644 limits assumed): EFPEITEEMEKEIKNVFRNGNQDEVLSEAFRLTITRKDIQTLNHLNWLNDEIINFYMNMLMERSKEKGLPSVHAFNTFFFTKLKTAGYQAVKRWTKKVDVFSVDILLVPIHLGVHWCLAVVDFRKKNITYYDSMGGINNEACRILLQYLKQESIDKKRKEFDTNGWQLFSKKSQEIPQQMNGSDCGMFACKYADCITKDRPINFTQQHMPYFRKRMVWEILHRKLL
#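 Controls: no-enzyme wells low, DMSO-plus-enzyme wells high control. Test system: human recombinant His6-tagged SENP1 catalytic domain enzyme. Reagent: SFCypet-SUMO1-SFYpet FRET protein substrate, 25 nM final. Doses: one dose per compound, 10 µM, 0.5% DMSO. Detection: FRET, CFP and YFP emission. Timing: 50 min reaction at room temperature.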
# Cardio protect = cardioprotection against H2O2-induced cell death, primary screen, uHTS, H9c2 cells, ATPLite luminescence; H9c2 cardiomyocytes, H2O2 injury protection, 2 h; protection from H2O2 cell death, % at 20 µM; 360,000 compounds, 0.63% hits;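 active = compounds giving at least 50% protection of heart cells from peroxide-induced death in the single-dose screen, raw or plate-pattern-corrected value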;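 note: 0% = DMSO wells with peroxide and 100% = DMSO wells without peroxide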
# iPSC survival up = enhancers of single-cell hiPSC survival, primary screen, ATPlite luminescence; 100% = ROCK inhibitor wells, 0% = DMSO; survival enhancement, % at 20 µM; 360,000 compounds, 0.044% hits; in the data active = survival enhancement above about 18%;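 note: cells exposed to compounds for 16 hours before the ATP read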
# NR3A LBD binder = binders of NR3A ligand-binding domain, primary screen, biophysical, differential scanning fluorimetry, uHTS. NR3A LBD differential scanning fluorimetry, Tm shift; 0% = protein alone, 100% = glycine-bound protein. Glutamate receptor ionotropic, NMDA 3A (GRIN3A) ligand-binding domain. AID 1259313, 2017. Tm shift relative to glycine control, % at 25 µM. 340,000 compounds, 2.5% hits;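 active = melting temperature shift of at least 10% of the positive control shift, at one fixed dose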
# FAS-TE inh = FAS thioesterase domain inhibitors, primary screen, biochemical, fluorescence intensity, uHTS | Fatty acid synthase (Homo sapiens), P49327 | recombinant FAS-TE, OMFH fluorogenic substrate, fluorescence endpoint | inhibition, % at 15 µM | 360,000 compounds, 0.67% hits | AID 602261, 2012;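 active = compounds whose normalised, plate-corrected inhibition of enzyme fluorescence in the single-dose primary screen is 50% or more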;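 note: 0% = DMSO with enzyme and 100% = substrate without enzyme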
# FAS-TE inh conf = FAS thioesterase domain inhibitors, confirmation, biochemical, fluorescence intensity, single concentration; shares compounds with FAS-TE inh; recombinant FAS-TE, OMFH fluorogenic substrate; inhibition, % at 15 µM; 2,300 compounds, 45% hits;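 active = compounds inhibiting the enzyme by at least 50% at 15 µM in any one of the replicates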;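 note: 0% = enzyme with DMSO only and 100% = wells lacking enzyme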
# * marks the source's active call; other numbers are inactive results; · = no result given.
SMILES,Arrestin-AP2 inh,SENP1 inh,Cardio protect,iPSC survival up,NR3A LBD binder,FAS-TE inh,FAS-TE inh conf
CCCn1c(=O)c(C(=O)NCCc2ccccc2)c(O)c2ccccc21,-4,1,18,1,-1,19,·
O=C(/C=C/[C@H]1O[C@@H](n2ccc(=O)[nH]c2=O)[C@H](O)[C@@H]1O)NCc1ccccc1,·,1,7,-1,·,-5,·
O=C(CN1C(=O)S/C(=C\c2ccccc2)C1=O)Nc1cc([N+](=O)[O-])ccc1O,-5,0,-14,1,23*,81*,82*
Cc1ccccc1S(=O)(=O)NC(=O)C1(C)CCN1C(=O)CC1CCCCC1 (centres undefined),·,2,6,8,·,-8,·
Cc1csc(NC(=O)CCNC(=O)c2ccc([N+](=O)[O-])cc2)n1,11,-1,5,2,-9,68*,71*
COc1ccc(C(=O)N/C(=C/c2cccc3ccccc23)C(=O)NCCc2c[nH]c3ccccc23)cc1OC,-7,-3,2,-1,-19,61*,7
O=C1NC(=S)S/C1=C\c1cc2ccccc2nc1N1CCCCC1,17,76*,-16,-1,-1,69*,51*
O=c1c2cc(F)ccc2sn1-c1ccc(F)cc1,24,0,-5,-2,2,-10,·
CCOC(=O)c1c(NC(=O)CSc2nnc(-c3ccccc3C)n2C)sc(C(C)=O)c1C,1,25,-17,0,-1,59*,68*
C=C[C@@H]1c2cc(C)ccc2N(S(=O)(=O)c2ccc(C)cc2)[C@H](c2ccc(OC(C)=O)cc2)C1(C#N)C#N,4,1,-4,-1,-1,52*,24
CCOC(=O)c1sc(NC(=O)c2ccc(S(=O)(=O)N3CCCCC3)cc2)nc1-c1ccccc1,2,2,-11,2,13*,65*,12
NS(=O)(=O)c1ccc(NC(=O)N2c3ccccc3Sc3ccccc32)cc1,5,·,·,·,-3,·,·
CNc1cc(-c2cccc(OC)c2F)nc2ccnn12,·,1,3,2,·,-5,·
CCc1ccc(NC(=O)C(C)OC(=O)c2cccc(S(=O)(=O)N3CCc4ccccc4C3)c2)cc1 (centres undefined),3,0,-6,-1,-22,52*,20
CCCc1nn2c(N)c(/C=C3\C=Nc4ccccc43)c(=O)nc2s1,39,-157,-5,0,2,-4,·
Cc1ccc(OCCNC(=O)CNC(=O)c2ccc(Cl)c([N+](=O)[O-])c2)cc1,15,2,-6,-1,-3,62*,54*
O=C(/C=C/c1cc([N+](=O)[O-])ccc1OC(F)F)Nc1cccc2ccccc12,2,1,-4,2,13*,63*,48*

# High-throughput results from PubChem.
